Results taken from ChEMBL document CHEMBL3860041, “Synthesis, biological evaluation and molecular modeling study of some new methoxylated 2-benzylthio-quinazoline-4(3H)-ones as nonclassical antifolates” (Bioorg Med Chem Lett, 2016).

Columns and labels:
[1] = test system: Cancer cell lines; experiment: Potency index, ratio of 5-fluorouracil GI50 to compound GI50 for human colon cancer cells; type: functional
Procedure, shortened: (§1)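 GI50 for each cell line came from NCI panel testing over a 5-log dose range, with 5-fluorouracil tested alongside as the reference drug. The index relates the 5-fluorouracil GI50 to the compound GI50 within each tumour subpanel.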

[2] = Growth inhibition of human OVCAR4 cells at 10 uM after 48 hrs by SRB assay relative to control; type: functional; settings: OVCAR-4, 48 h, read-out: GI
Procedure, shortened: (§2)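 NCI 60-cell-line panel, nine tumor subpanels; compounds tested at a single dose of 10 μM in the primary screen.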

[3] = Growth inhibition of human SF268 cells at 10 uM after 48 hrs by SRB assay relative to control; type: functional; settings: SF-268, 48 h, read-out: GI; procedure, shortened: as §2
[4] = Growth inhibition of human PC3 cells at 10 uM after 48 hrs by SRB assay relative to control; type: functional; settings: PC-3, 48 h, read-out: GI; procedure, shortened: as §2
[5] = Growth inhibition of human HCC2998 cells at 10 uM after 48 hrs by SRB assay relative to control; type: functional; settings: HCC 2998, 48 h, read-out: GI; procedure, shortened: as §2
[6] = test system: Cancer cell lines; experiment: Potency index, ratio of 5-fluorouracil GI50 to compound GI50 for human ovarian cancer cells; type: functional; procedure, shortened: as §1
[7] = Growth inhibition of human SW620 cells at 10 uM after 48 hrs by SRB assay relative to control; type: functional; settings: SW-620, 48 h, read-out: GI
Procedure, shortened: (§3)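 Primary screen across the full NCI 60 human tumour cell line panel, which covers nine tumour subpanels. A single dose of 10 μM was applied to each line, and growth was recorded for each cell line.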

[8] = Growth inhibition of human CNS cancer cells after 48 hrs by SRB assay; type: functional; settings: Cancer cell lines
Procedure, shortened: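 Five-log dose range against NCI tumor cell lines, monitoring GI50, TGI and LC50 for each cell line; MG-MID values derived across the panel; 5-fluorouracil positive control.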

[9] = Growth inhibition of human leukemia cells after 48 hrs by SRB assay; type: functional; settings: Leukemia cell
Procedure, shortened: (§4)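 Follow-up NCI panel testing over a 5-log dose range for each cell line. GI50, TGI and LC50 were monitored, with 5-fluorouracil run as the positive control. Values are grouped by tumour subpanel.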

[10] = Growth inhibition of human A498 cells at 10 uM after 48 hrs by SRB assay relative to control; type: functional; settings: A498, 48 h, read-out: GI; procedure, shortened: as §2
[11] = test system: Cancer cell lines; experiment: Potency index, ratio of 5-fluorouracil GI50 to compound GI50 for human breast cancer cells; type: functional; procedure, shortened: as §1
[12] = Growth inhibition of human NCI-322M cells at 10 uM after 48 hrs by SRB assay relative to control; type: functional; settings: read-out: GI; procedure, shortened: as §2
[13] = test system: Leukemia cell; experiment: Potency index, ratio of 5-fluorouracil GI50 to compound GI50 for human leukemia cells; type: functional; procedure, shortened: as §1
[14] = Growth inhibition of human UACC257 cells at 10 uM after 48 hrs by SRB assay relative to control; type: functional; settings: UACC-257, 48 h, read-out: GI; procedure, shortened: as §3
[15] = biological target: T1, Dihydrofolate reductase (Bos taurus, UniProt P00376); experiment: Inhibition of bovine liver DHFR preincubated for 2 mins followed by addition of FH2 as substrate and NADPH
T1 sequence (P00376 whole entry): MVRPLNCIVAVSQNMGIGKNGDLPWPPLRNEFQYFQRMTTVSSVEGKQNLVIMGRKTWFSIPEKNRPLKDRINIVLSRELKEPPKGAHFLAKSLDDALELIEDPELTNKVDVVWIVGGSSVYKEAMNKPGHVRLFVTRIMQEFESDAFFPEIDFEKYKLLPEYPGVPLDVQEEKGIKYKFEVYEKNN

[16] = Growth inhibition of human SK-MEL-5 cells at 10 uM after 48 hrs by SRB assay relative to control; type: functional; settings: SK-MEL-5, 48 h, read-out: GI; procedure, shortened: as §3
[17] = test system: Melanoma cell; experiment: Potency index, ratio of 5-fluorouracil GI50 to compound GI50 for human melanoma cells; type: functional; procedure, shortened: as §1
[18] = Growth inhibition of human MCF7 cells at 10 uM after 48 hrs by SRB assay relative to control; type: functional; settings: MCF7, 48 h, read-out: GI; procedure, shortened: as §2
[19] = Growth inhibition of human KM12 cells at 10 uM after 48 hrs by SRB assay relative to control; type: functional; settings: KM12, 48 h, read-out: GI; procedure, shortened: as §2
[20] = Growth inhibition of human M14 cells at 10 uM after 48 hrs by SRB assay relative to control; type: functional; settings: M14, 48 h, read-out: GI; procedure, shortened: as §2
[21] = Growth inhibition of human IGROV1 cells at 10 uM after 48 hrs by SRB assay relative to control; type: functional; settings: IGROV-1, 48 h, read-out: GI; procedure, shortened: as §2
[22] = Growth inhibition of human RPMI8226 cells at 10 uM after 48 hrs by SRB assay relative to control; type: functional; settings: RPMI-8226, 48 h, read-out: GI; procedure, shortened: as §2
[23] = Growth inhibition of human ACHN cells at 10 uM after 48 hrs by SRB assay relative to control; type: functional; settings: read-out: GI; procedure, shortened: as §2
[24] = Growth inhibition of human SKOV3 cells at 10 uM after 48 hrs by SRB assay relative to control; type: functional; settings: SK-OV-3, 48 h, read-out: GI; procedure, shortened: as §3
[25] = Growth inhibition of human prostate cancer cells after 48 hrs by SRB assay; type: functional; settings: Cancer cell lines; procedure, shortened: as §4
[26] = test system: Cancer cell lines; experiment: Potency index, ratio of 5-fluorouracil GI50 to compound GI50 for human CNS cancer cells; type: functional; procedure, shortened: as §1
[27] = Growth inhibition of human SR cells at 10 uM after 48 hrs by SRB assay relative to control; type: functional; settings: read-out: GI; procedure, shortened: as §3
[28] = Growth inhibition of human SF295 cells at 10 uM after 48 hrs by SRB assay relative to control; type: functional; settings: SF-295, 48 h, read-out: GI; procedure, shortened: as §2
[29] = Growth inhibition of human HCT15 cells at 10 uM after 48 hrs by SRB assay relative to control; type: functional; settings: HCT-15, 48 h, read-out: GI; procedure, shortened: as §2
[30] = Growth inhibition of human MALME-3M cells at 10 uM after 48 hrs by SRB assay relative to control; type: functional; settings: read-out: GI; procedure, shortened: as §2
[31] = Growth inhibition of human NCI-H522 cells at 10 uM after 48 hrs by SRB assay relative to control; type: functional; settings: NCI-H522, 48 h, read-out: GI; procedure, shortened: as §2

SMILES: COc1cc(CSc2nc3ccc(C)cc3c(=O)n2-c2ccccc2)cc(OC)c1OC
- RatioGI50 [1]: 10
- inhibition of growth at 10 µM [2]: 42.8%
- inhibition of growth at 10 µM [3]: 52.6%
- inhibition of growth at 10 µM [4]: 51%
- inhibition of growth at 10 µM [5]: 50.3%
- RatioGI50 [6]: 10
- inhibition of growth at 10 µM [7]: 70.3%
- GI50 [8]: 5.4 µM
- LC50 (lethal concentration, 50% net cell kill) [8]: > 100 µM
- TGI [8]: 60.9 µM
- GI50 [9]: 1.8 µM
- TGI [9]: > 100 µM
- CC50 ([9]; read-out: LC50 (the source's name)): > 100 µM
- inhibition of growth at 10 µM [10]: 84%
- RatioGI50 [11]: 10
- inhibition of growth at 10 µM [12]: 52.6%
- RatioGI50 [13]: 10
- inhibition of growth at 10 µM [14]: 49.8%
- IC50 [15]: 7 µM
- inhibition of growth at 10 µM [16]: 80%
- RatioGI50 [17]: 10
- inhibition of growth at 10 µM [18]: 80.1%
- inhibition of growth at 10 µM [19]: 74.7%
- inhibition of growth at 10 µM [20]: 82.8%
- inhibition of growth at 10 µM [21]: 66.8%
- inhibition of growth at 10 µM [22]: 45.1%
- inhibition of growth at 10 µM [23]: 55.3%
- inhibition of growth at 10 µM [24]: 86.4%
- GI50 [25]: 3.4 µM
- LC50 (concentration killing 50% of cells) [25]: > 100 µM
- RatioGI50 [26]: 10
- inhibition of growth at 10 µM [27]: 79.7%
- inhibition of growth at 10 µM [28]: 67.2%
- inhibition of growth at 10 µM [29]: 69.9%
- inhibition of growth at 10 µM [30]: 57.6%
- inhibition of growth at 10 µM [31]: 91.7%
